Format in all cases: functional
Assay [1] concerns Rattus norvegicus. The experiment in a line: Percent decrease in Total Low density lipoproteins was determined after intraperitoneal administration of a dose of 56 uM/kg. Summed up: (§1)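 Hyperlipidemia induced in male Fischer-344 rats (230-280 g) by Triton WR 1339 in aqueous solution, 200 mg/kg ip. 1 h later the compound (28 or 56 µmol/kg, in saline) or saline alone was given ip; at 56 µmol/kg, dosing was twice in 24 h. After 24 h, aortic blood was drawn for plasma total cholesterol, LDL and triglycerides, expressed as % decrease. 4-6 rats per group; Student's t-test.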

Assay [2] relates to Rattus norvegicus. Description: Percent decrease in Total Triglycerides was determined after intraperitoneal administration of a dose of 56 uM/kg. Summed up: as §1
For assay [3], the system named is Rattus norvegicus. Description: Percent decrease in Total cholesterol was determined after intraperitoneal administration of a dose of 56 uM/kg. The method, boiled down: as §1
Assay [4] relates to Rattus norvegicus. Description: Percent decrease in Total cholesterol was determined after intraperitoneal uM/kg. Summed up: as §1
Assay [5] concerns Rattus norvegicus. The experiment in a line: Percent decrease in Total Low density lipoproteins was determined after intraperitoneal uM/kg. Summed up: as §1
Assay [6] deals with Rattus norvegicus. Description: Percent decrease in Total Triglycerides was determined after intraperitoneal uM/kg. The method, boiled down: as §1
The test system of assay [7] is Rattus norvegicus. Description: Percent decrease in Total Low density lipoproteins was determined after intraperitoneal administration of a dose of 56 umol/kg. Summed up: as §1
In assay [8] the test system is Rattus norvegicus. The experiment in a line: Percent decrease in Total Low density lipoproteins was determined after intraperitoneal uM/kg; Not significant. The method, boiled down:
as §1

Consider 7 compounds from ChEMBL document CHEMBL1133122, “Hypocholesterolemic and hypolipidemic activity of some novel morpholine derivatives with antioxidant activity” (J Med Chem, 2000).

Consider `CN1CCOC(O)(c2ccc(-c3ccccc3)cc2)C1.Cl` (stereo unspecified), for which the Decrease in the assay with Rattus norvegicus [1] was 32%; in the assay on Rattus norvegicus [2], 42%; with Rattus norvegicus [3], 32%.

Take `CN1CC(O)(c2ccc(-c3ccccc3)cc2)OC2CCCCC21` (stereo unspecified): the Decrease in the assay on Rattus norvegicus [4] is given as 54%; in the assay on Rattus norvegicus [5], 51%; in the assay with Rattus norvegicus [6] it was 49%.

In the case of `OC1(c2ccc(-c3ccccc3)cc2)CN2CCCCC2CO1` (stereo unspecified), the Decrease turned out to be 22% in the assay on Rattus norvegicus [4], 51% in the assay on Rattus norvegicus [5] and 20% in the assay with Rattus norvegicus [6].

Consider `CCCOC1(c2ccc(-c3ccccc3)cc2)CN(C)C2CCCCC2O1.Cl` (stereo unspecified), for which the Decrease is 50% in the assay on Rattus norvegicus [4], 28% in the assay on Rattus norvegicus [7] and 41% in the assay with Rattus norvegicus [6].

Consider `CCOC1(c2ccc(-c3ccccc3)cc2)CN(C)CCO1.Cl` (stereo unspecified), for which the Decrease came to 22% in the assay on Rattus norvegicus [1], 39% with Rattus norvegicus [2] and 30% in the assay on Rattus norvegicus [3].

Regarding `CCCOC1(c2ccc(-c3ccccc3)cc2)CN2CCCCC2CO1.Cl` (stereo unspecified), the Decrease amounted to 36% in the assay with Rattus norvegicus [4], 17% in the assay on Rattus norvegicus [8] and 34% with Rattus norvegicus [6].

Turning to `CC(C)(Sc1cc(C(C)(C)C)c(O)c(C(C)(C)C)c1)Sc1cc(C(C)(C)C)c(O)c(C(C)(C)C)c1` [PROBUCOL], the Decrease in the assay on Rattus norvegicus [1] was 18%; in the assay with Rattus norvegicus [2], 11%; in the assay with Rattus norvegicus [3], 18%.
